ChEMBL document CHEMBL1154858, “Synthesis, in vitro antibacterial and antifungal evaluations of new alpha-hydroxyphosphonate and new alpha-acetoxyphosphonate derivatives of tetrazolo [1, 5-a] quinoline” (2010)
Converted amounts (≈) assume the structure as drawn.

Columns and labels:
Type in all cases: functional
Bacillus subtilis [1] = test: Antibacterial activity against Bacillus subtilis NCIM 2250 after 48 hrs by agar cup plate method
How it was run: (§1)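 Agar cup plate zone-of-inhibition assay on Mueller Hinton agar, with compounds dissolved in DMF and streptomycin in DMF as the reference. Plates were incubated at 37 ± 0.5 °C for 48 h. Inhibition was scored as the diameter of the growth-free zone around the cup.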

Escherichia coli [2] = test: Antibacterial activity against Escherichia coli ATCC 25922 after 24 hrs by cup plate method; details: ATCC 25922, 24 h
How it was run: (§2)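 Cup-plate MIC on Mueller Hinton agar plates containing the compound at 0 (control), 1, 2, 3, 5, 10, 15, 20, 30 and 40 (unit unclear), with compounds dissolved in DMF. Plates were read after 24 h and incubated further up to 72 h where needed. MIC is the lowest concentration giving no visible macroscopic growth.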

Aspergillus niger [3] = test: Antifungal activity against Aspergillus niger NCIM 545 after 24 hrs by cup plate method; details: NCIM 545, 24 h; how it was run: as §2
Candida albicans [4] = test: Antifungal activity against Candida albicans MTCC 277 after 24 hrs by cup plate method; details: MTCC 277, 24 h; how it was run: as §2
Bacillus subtilis [5] = test: Antibacterial activity against Bacillus subtilis NCIM 2250 after 24 hrs by cup plate method; details: NCIM 2250, 24 h; how it was run: as §2
Aspergillus niger [6] = test: Antifungal activity against Aspergillus niger NCIM 545 after 48 hrs by agar cup plate method
How it was run: (§3)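 Fungal zone-of-inhibition test in Czapek Dox medium by the agar cup method, with compounds dissolved in DMF and griseofulvin in DMF as the reference. Plates were incubated at 28 ± 0.5 °C for 48 h. Activity was taken as the diameter of the zone of inhibited growth around the cup.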

Candida albicans [7] = test: Antifungal activity against Candida albicans MTCC 277 after 48 hrs by agar cup plate method; how it was run: as §3
Escherichia coli [8] = test: Antibacterial activity against Escherichia coli ATCC 25922 after 48 hrs by agar cup plate method; how it was run: as §1

Compound | diameter of the inhibition zone (DIZ) (Bacillus subtilis [1]) | MIC (Escherichia coli [2]) | MIC (Aspergillus niger [3]) | MIC (Candida albicans [4]) | MIC (Bacillus subtilis [5]) | diameter of the inhibition zone (DIZ) (Aspergillus niger [6]) | diameter of the inhibition zone (DIZ) (Candida albicans [7]) | diameter of the inhibition zone (DIZ) (Escherichia coli [8])
CCOc1ccc2c(c1)cc(C(O)P(=O)(OCC)OCC)c1nnnn12 (configuration not stated) | 15.4 mm | 15 µg/mL (≈ 39.4 µM) | 15 µg/mL (≈ 39.4 µM) | 10 µg/mL (≈ 26.3 µM) | 10 µg/mL (≈ 26.3 µM) | 12.8 mm | 13.8 mm | 13.5 mm
CCOP(=O)(OCC)C(OC(C)=O)c1cc2ccc(C)cc2n2nnnc12 (configuration not stated) | 14.1 mm | 15 µg/mL (≈ 38.2 µM) | 10 µg/mL (≈ 25.5 µM) | 10 µg/mL (≈ 25.5 µM) | 10 µg/mL (≈ 25.5 µM) | 15.2 mm | 13.4 mm | 13.2 mm
CCOP(=O)(OCC)C(OC(C)=O)c1cc2cccc(OC)c2n2nnnc12 (configuration not stated) | 11.4 mm | 25 µg/mL (≈ 61.2 µM) | 15 µg/mL (≈ 36.7 µM) | 15 µg/mL (≈ 36.7 µM) | 15 µg/mL (≈ 36.7 µM) | 13.4 mm | 12.1 mm | 13.9 mm
CCOP(=O)(OCC)C(O)c1cc2cc(OC)ccc2n2nnnc12 (configuration not stated) | 12.4 mm | 15 µg/mL (≈ 40.9 µM) | 15 µg/mL (≈ 40.9 µM) | 10 µg/mL (≈ 27.3 µM) | 10 µg/mL (≈ 27.3 µM) | 12.2 mm | 14.1 mm | 13.3 mm
CCOP(=O)(OCC)C(O)c1cc2ccc(OC)cc2n2nnnc12 (configuration not stated) | 12 mm | 15 µg/mL (≈ 40.9 µM) | 10 µg/mL (≈ 27.3 µM) | 10 µg/mL (≈ 27.3 µM) | 10 µg/mL (≈ 27.3 µM) | 14.4 mm | 13.4 mm | 13.6 mm
CCOP(=O)(OCC)C(OC(C)=O)c1cc2cc(OC)ccc2n2nnnc12 (configuration not stated) | 13.2 mm | 10 µg/mL (≈ 24.5 µM) | 10 µg/mL (≈ 24.5 µM) | 10 µg/mL (≈ 24.5 µM) | 10 µg/mL (≈ 24.5 µM) | 14.2 mm | 13.4 mm | 12.4 mm
CCOP(=O)(OCC)C(OC(C)=O)c1cc2ccc(OC)cc2n2nnnc12 (configuration not stated) | 12.5 mm | 15 µg/mL (≈ 36.7 µM) | 25 µg/mL (≈ 61.2 µM) | 10 µg/mL (≈ 24.5 µM) | 10 µg/mL (≈ 24.5 µM) | 12.5 mm | 13.8 mm | 11.1 mm
CCOc1ccc2c(c1)cc(C(OC(C)=O)P(=O)(OCC)OCC)c1nnnn12 (configuration not stated) | 12.1 mm | 10 µg/mL (≈ 23.7 µM) | 10 µg/mL (≈ 23.7 µM) | 10 µg/mL (≈ 23.7 µM) | 10 µg/mL (≈ 23.7 µM) | 14.5 mm | 14.1 mm | 13.8 mm
CCOP(=O)(OCC)C(O)c1cc2cccc(OC)c2n2nnnc12 (configuration not stated) | 12.5 mm | 15 µg/mL (≈ 40.9 µM) | 15 µg/mL (≈ 40.9 µM) | 15 µg/mL (≈ 40.9 µM) | 10 µg/mL (≈ 27.3 µM) | 11.5 mm | 13.8 mm | 13.3 mm
CCOP(=O)(OCC)C(O)c1cc2cccc(C)c2n2nnnc12 (configuration not stated) | 12.3 mm | 25 µg/mL (≈ 71.4 µM) | 15 µg/mL (≈ 42.8 µM) | 10 µg/mL (≈ 28.5 µM) | 10 µg/mL (≈ 28.5 µM) | 13.1 mm | 13 mm | 13.7 mm
CCOP(=O)(OCC)C(O)c1cc2ccc(C)cc2n2nnnc12 (configuration not stated) | 13.6 mm | 15 µg/mL (≈ 42.8 µM) | 15 µg/mL (≈ 42.8 µM) | 10 µg/mL (≈ 28.5 µM) | 10 µg/mL (≈ 28.5 µM) | 13.2 mm | 13.8 mm | 12 mm
CCOP(=O)(OCC)C(OC(C)=O)c1cc2cc(C)ccc2n2nnnc12 (configuration not stated) | 12 mm | 15 µg/mL (≈ 38.2 µM) | 10 µg/mL (≈ 25.5 µM) | 10 µg/mL (≈ 25.5 µM) | 10 µg/mL (≈ 25.5 µM) | 14.1 mm | 13.1 mm | 11.4 mm
CCOP(=O)(OCC)C(OC(C)=O)c1cc2cccc(C)c2n2nnnc12 (configuration not stated) | 13.1 mm | 10 µg/mL (≈ 25.5 µM) | 15 µg/mL (≈ 38.2 µM) | 10 µg/mL (≈ 25.5 µM) | 20 µg/mL (≈ 51 µM) | 12.2 mm | 12.2 mm | 13.4 mm
CCOP(=O)(OCC)C(O)c1cc2ccccc2n2nnnc12 (configuration not stated) | 12 mm | 20 µg/mL (≈ 59.5 µM) | 15 µg/mL (≈ 44.6 µM) | 10 µg/mL (≈ 29.7 µM) | 10 µg/mL (≈ 29.7 µM) | 12.1 mm | 13.6 mm | 13.4 mm
CCOP(=O)(OCC)C(O)c1cc2cc(C)ccc2n2nnnc12 (configuration not stated) | 15.2 mm | 10 µg/mL (≈ 28.5 µM) | 10 µg/mL (≈ 28.5 µM) | 10 µg/mL (≈ 28.5 µM) | 10 µg/mL (≈ 28.5 µM) | 14.2 mm | 13.2 mm | 15 mm
CCOP(=O)(OCC)C(O)c1cc2cccc(CC)c2n2nnnc12 (configuration not stated) | 14.5 mm | 20 µg/mL (≈ 54.9 µM) | 10 µg/mL (≈ 27.4 µM) | 10 µg/mL (≈ 27.4 µM) | 10 µg/mL (≈ 27.4 µM) | 14.2 mm | 13.4 mm | 16.2 mm
CCOP(=O)(OCC)C(OC(C)=O)c1cc2cccc(CC)c2n2nnnc12 (configuration not stated) | 15.1 mm | 10 µg/mL (≈ 24.6 µM) | 15 µg/mL (≈ 36.9 µM) | 10 µg/mL (≈ 24.6 µM) | 10 µg/mL (≈ 24.6 µM) | 13.5 mm | 12.1 mm | 14.2 mm
CCOP(=O)(OCC)C(OC(C)=O)c1cc2ccccc2n2nnnc12 (configuration not stated) | 11.2 mm | 10 µg/mL (≈ 26.4 µM) | 20 µg/mL (≈ 52.9 µM) | 10 µg/mL (≈ 26.4 µM) | 15 µg/mL (≈ 39.6 µM) | 13.4 mm | 14.2 mm | 12.5 mm
COC1=CC(=O)C[C@@H](C)[C@]12Oc1c(Cl)c(OC)cc(OC)c1C2=O [GRISEOFULVIN] | – | – | 5 µg/mL (≈ 14.2 µM) | 5 µg/mL (≈ 14.2 µM) | – | 16.5 mm | 16.4 mm | –
CN[C@@H]1[C@H](O[C@H]2[C@H](O[C@H]3[C@H](O)[C@@H](O)[C@H](N=C(N)N)[C@@H](O)[C@@H]3N=C(N)N)O[C@@H](C)[C@]2(O)C=O)O[C@@H](CO)[C@H](O)[C@H]1O [STREPTOMYCIN] | 16.4 mm | 5 µg/mL (≈ 8.6 µM) | – | – | 5 µg/mL (≈ 8.6 µM) | – | – | 16.2 mm
